12 compounds from ChEMBL document CHEMBL1938290, “Synthesis of 5-benzyl-2-phenylpyrazolo[1,5-a]pyrazin-4,6(5H,7H)-dione derivatives and discovery of an apoptosis inducer for H322 lung cancer cells” (Bioorg Med Chem Lett, 2012) can be followed below.

Series [1] deals with A549. As to the kind of experiment: Cytotoxicity against human A549 cells expressing wild type p53 at 40 uM after 48 hrs by SRB assay. In kind it is functional, cell-based. The method, boiled down: (§1)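 A549 (p53 wild-type) lung cancer cells exposed to compound at 20 or 40 µM for 24 or 48 h respectively. Growth/viability then measured by SRB staining with a spectrophotometric read-out, expressed as % of untreated control.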
(Sulforhodamine B stains cellular protein and so reports cell mass.)

In series [2] the test system is A549. As to the kind of experiment: Cytotoxicity against human A549 cells expressing wild type p53 at 20 uM after 24 hrs by SRB assay. The class given is functional, cell-based. The method, boiled down: as §1
A short description of series [3]: (§2) Cytotoxicity against human NCI-H322 cells expressing p53 mutant after 24 hrs by SRB assay. The class given is functional, cell-based. The conditions noted are these: NCI-H322, 24 h. In short, it runs like this:
(§3)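 H322 cells exposed to 10, 20, 30 or 40 µM, alongside untreated control, for 24 h. SRB viability read by spectrophotometer. Mean ± SE, n = 3. IC50 taken from the dose–response at 24 h.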

In series [4] the test system is NCI-H322. Described as §2. In kind it is functional, cell-based. The method, boiled down: as §3
In series [5] the test system is NCI-H322. The experiment in a line: Induction of apoptosis in human NCI-H322 cells assessed as chromatin condensation at 10 to 40 uM after 24 hrs by Hoechst 33258 staining-based fluorescent microscopy. The class given is functional, cell-based. The method, boiled down:
(§4)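 H322 cells cultured 24 h with compound or vehicle (0.1% DMSO), then stained with Hoechst 33258. Viewed by fluorescence microscopy at 400×, scoring condensed chromatin and nuclear granulation (blue fluorescence). Apoptotic cell ratio expressed vs control as mean ± SE, n = 3.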

The subject of series [6] is NCI-H322. As to the kind of experiment: Induction of apoptosis in human NCI-H322 cells assessed as nuclear granulation at 10 to 40 uM after 24 hrs by Hoechst 33258 staining-based fluorescent microscopy. In kind it is functional, cell-based. The method, boiled down:
as §4

The subject of the next series is HUVEC. As to the kind of experiment: Cytotoxicity against HUVEC up to 40 uM by SRB assay. In kind it is cell-based. Particulars: human.
Series [7] in a line: Solubility of the compound. In kind it is physicochemical.
Series [8] deals with NCI-H322. The experiment in a line: Cytotoxicity against human NCI-H322 cells expressing p53 mutant at 20 uM after 24 hrs by SRB assay. In kind it is functional, cell-based. The method, boiled down: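 H322 (p53-mutant) cells treated at 20 µM or left untreated for 24 h. Viability measured by SRB assay and given as % of untreated control. Mean ± SE, n = 3, significance P < 0.05 vs control.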

Active and inactive are the calls of the source. The rule behind the calls is not given here.

Take `COc1cccc(CCN2C(=O)Cn3nc(-c4ccc(Cl)cc4)cc3C2=O)c1`: the result in the series on A549 [1] and in the series with A549 [2] was inactive.
On to `O=C1Cn2nc(-c3ccc(Cl)cc3)cc2C(=O)N1CCc1ccc(F)cc1`, for which the outcome in the series with A549 [1] and in the series on A549 [2] was inactive.
On to `COc1ccc(-c2cc3n(n2)CC(=O)N(CCc2cccc(OC)c2)C3=O)cc1`, for which the result in the series with A549 [1] and in the series with A549 [2] was inactive.
Turning to `O=C1Cn2nc(-c3ccccc3)cc2C(=O)N1Cc1ccccc1`, the outcome with A549 [1] and in the series with A549 [2] was inactive.
With `COc1ccc(-c2cc3n(n2)CC(=O)N(CCc2ccc(F)cc2)C3=O)cc1`, the outcome in the series on A549 [1] and in the series on A549 [2] was inactive.
As for `O=C1Cn2nc(-c3ccccc3)cc2C(=O)N1CCc1ccc(F)cc1`, the outcome with A549 [1] and in the series with A549 [2] was inactive.
For orientation: IC50 means the point on the concentration scale where inhibition reaches its midpoint. A higher IC50 goes with weaker potency. For `COc1ccc(-c2cc3n(n2)CC(=O)N(CCc2ccccc2)C3=O)cc1`, the IC50 in [3] stood at 28.5 µM. Further, the Activity result is “Dose-dependent effect” in the series on NCI-H322 [4] and “Non-toxic” in the series with HUVEC. The result with NCI-H322 [5] and in the series on NCI-H322 [6] was Active. The outcome in the series on A549 [1] and in the series on A549 [2] was inactive.
With `O=C1Cn2nc(-c3ccc(Cl)cc3)cc2C(=O)N1Cc1ccccc1`, the result in the series on A549 [1] and in the series on A549 [2] was inactive.
Take `COc1ccc(-c2cc3n(n2)CC(=O)N(Cc2ccccc2)C3=O)cc1`: the solubility result in [7] is “Insoluble”. In addition, the outcome in the series with A549 [1] and in the series on A549 [2] was inactive. Further, in the series with NCI-H322 [8], the result was Active.
With `COc1cccc(CCN2C(=O)Cn3nc(-c4ccccc4)cc3C2=O)c1`, the result with A549 [1] and in the series on A549 [2] was inactive.
Turning to `O=C1Cn2nc(-c3ccc(Cl)cc3)cc2C(=O)N1CCc1ccccc1`, the outcome in the series on A549 [1] and in the series with A549 [2] was inactive.
For the compound `O=C1Cn2nc(-c3ccccc3)cc2C(=O)N1CCc1ccccc1`, the outcome with A549 [1] and in the series with A549 [2] was inactive.
